# Measured values reported in ChEMBL document CHEMBL4622992, “New Polyaminoisoprenyl Antibiotics Enhancers against Two Multidrug-Resistant Gram-Negative Bacteria from Enterobacter and Salmonella Species” (J Med Chem, 2020).
# Active and inactive are the calls of the source. The rule behind the calls is not given here.
# Assays:
# [1] = tested on: Salmonella typhimurium; experiment: Antibacterial activity against Salmonella enterica subsp. enterica serovar Typhimurium BN10055 assessed as inhibition of bacterial growth incubated for 18 hrs; assay type: organism-based
# How it was run: (§1)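 Broth microdilution per CA-SFM in MH broth; inoculum 10⁵ CFU in 200 µL with two-fold serial dilutions; compounds dissolved in DMSO, up to 5% DMSO on bacteria. MIC = lowest concentration with no visible growth after 18 h at 37°C. Repeated at least three times independently.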
# [2] = tested on: Salmonella typhimurium; experiment: Potentiation of doxycycline-induced antibacterial activity against Salmonella enterica subsp. enterica serovar Typhimurium BN10055 assessed as ratio of the doxycycline alone MIC to doxycycline MIC in presence of MIC/4 level of compound incubated for 18 hrs; assay type: functional
# How it was run: (§2)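 Broth microdilution in MH broth, 10^5 CFU inoculum, two-fold antibiotic dilutions, with or without compound at MIC/4. MIC is the lowest concentration with no visible growth after 18 h at 37°C. Gain is antibiotic MIC alone divided by MIC with compound. MICs repeated in at least three independent experiments; up to 5% DMSO.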
# [3] = tested on: Klebsiella aerogenes; experiment: Potentiation of doxycycline-induced antibacterial activity against Enterobacter aerogenes Ea289 assessed as ratio of the doxycycline alone MIC to doxycycline MIC in presence of MIC/4 level of compound incubated for 18 hrs; assay type: functional; how it was run: as §2
# [4] = Toxicity index, ratio of IC50 for toxicity in CHO cells to concentration of test compound causing at least 8 times decrease of MIC of almost 3 antibiotics (chloramphenicol/nalidixic acid/doxycycline/erythromycin ) against Enterobacter aerogenes Ea289; assay type: cell-based; conditions: hamster, pooled result: one value given for 2 cell lines, strains, targets or settings
# [5] = tested on: Salmonella typhimurium; experiment: Potentiation of chloramphenicol-induced antibacterial activity against Salmonella enterica subsp. enterica serovar Typhimurium BN10055 assessed as ratio of the chloramphenicol alone MIC to […] in presence of MIC/4 level of compound incubated for 18 hrs; assay type: functional; how it was run: as §2
# [6] = tested on: Klebsiella aerogenes; experiment: Potentiation of nalidixic acid-induced antibacterial activity against Enterobacter aerogenes Ea289 assessed as ratio of the nalidixic acid alone MIC to nalidixic acid MIC in presence of MIC/4 level of compound incubated for 18 hrs
# [7] = tested on: Klebsiella aerogenes; experiment: Antibacterial activity against Enterobacter aerogenes Ea289 assessed as inhibition of bacterial growth incubated for 18 hrs; assay type: organism-based; how it was run: as §1
# [8] = tested on: Salmonella typhimurium; experiment: Potentiation of nalidixic acid-induced antibacterial activity against Salmonella enterica subsp. enterica serovar Typhimurium BN10055 assessed as ratio of the nalidixic acid alone MIC to […] in presence of MIC/4 level of compound incubated for 18 hrs; assay type: functional; how it was run: as §2
# [9] = Toxicity in CHO cells assessed as reduction in cell viability incubated for 24 hrs by WST1 assay; assay type: cell-based; conditions: Chinese hamster (Cricetulus griseus)
# How it was run: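 CHO-K1 cells in McCoy's 5A with 10% FCS, exposed in triplicate to 30–1200 μM compound for 24 h at 37°C. After PBS washes, 30 min in medium with 10% WST-1; absorbance at 450 nm. IC50 is the concentration giving 50% loss of viable cells.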
# [10] = tested on: Klebsiella aerogenes; experiment: Potentiation of chloramphenicol-induced antibacterial activity against Enterobacter aerogenes Ea289 assessed as efficiency index by measuring sum of gain factor for each test compound reported for chloramphenicol/nalidixic acid/doxycycline/erythromycin and divided by concentration of test compound; assay type: functional; conditions: pooled result: one value given for 2 cell lines, strains, targets or settings
# How it was run: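 Gain factors (antibiotic MIC alone / MIC with compound at MIC/4; broth dilution, 18 h, 37°C) for erythromycin, doxycycline, nalidixic acid and chloramphenicol are summed, then divided by the compound concentration used in the assay.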
# [11] = tested on: Klebsiella aerogenes; experiment: Potentiation of erythromycin-induced antibacterial activity against Enterobacter aerogenes Ea289 assessed as ratio of the erythromycin alone MIC to erythromycin MIC in presence of MIC/4 level of compound incubated for 18 hrs
# [12] = tested on: Klebsiella aerogenes; experiment: Potentiation of chloramphenicol-induced antibacterial activity against Enterobacter aerogenes Ea289 assessed as ratio of the chloramphenicol alone MIC to […] in presence of MIC/4 level of compound incubated for 18 hrs; assay type: functional; how it was run: as §2
# [13] = tested on: Klebsiella aerogenes; experiment: Antibacterial activity against Enterobacter aerogenes Ea289 containing deltaacrB mutant assessed as inhibition of bacterial growth incubated for 18 hrs; assay type: organism-based; how it was run: as §1
# [14] = tested on: Salmonella typhimurium; experiment: Potentiation of erythromycin-induced antibacterial activity against Salmonella enterica subsp. enterica serovar Typhimurium BN10055 assessed as ratio of the erythromycin alone MIC to erythromycin MIC in presence of MIC/4 level of compound incubated for 18 hrs; assay type: functional; how it was run: as §2
# [15] = tested on: Salmonella typhimurium; experiment: Antibacterial activity against Salmonella enterica subsp. enterica serovar Typhimurium BN10055 containing deltaacrB mutant assessed as inhibition of bacterial growth incubated for 18 hrs; assay type: organism-based; how it was run: as §1
# [16] = tested on: Klebsiella aerogenes; experiment: Induction of outer cell membrane permeabilization in Enterobacter aerogenes Ea289 assessed as induction of nitrocefin hydrolysis at 100 uM measured during initial 200 secs; assay type: organism-based
# How it was run: (§3)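 Cells at OD600 0.25 in phosphate buffer (20 mM K2HPO4, 1 mM MgCl2, pH 7.0) with 5 μM CCCP, mixed with nitrocefin 50 μg/mL, then compound at 100 μM. Periplasmic β-lactamase hydrolysis followed by absorbance at 490 nm every 30 s at 37°C.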
# [17] = tested on: Klebsiella aerogenes; experiment: Inhibition of AcrAB-TolC in Enterobacter aerogenes Ea289 assessed as retention of 1,2'diNA dye within bacterial membranes at 100 uM relative to control; design: scale not given: the % may be the effect or the level left
# How it was run: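 Stationary-phase cells at OD600 0.25 in potassium phosphate buffer pH 7.0 with CCCP 5 µM, loaded overnight with 1,2'-diNA 32 µM at 37°C, washed, compound added at 100 µM. Glucose 50 mM added at 300 s to energize efflux. Fluorescence (ex 370/em 420 nm) read every 30 s at 37°C; PAβN 100 µM as reference.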
# [18] = tested on: Salmonella typhimurium; experiment: Potentiation of doxycycline-induced antibacterial activity against Salmonella typhimurium assessed as mouse survival rate at 0.5 mg/kg, ip co-treated with 64 mg/kg for doxycycline (reference value: 0%); assay type: functional, Salmonella enterica subsp. enterica serovar Typhimurium
# How it was run: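 Female BALB/cByJ mice, 5-6 weeks, anaesthetized with sevoflurane, infected ip with 200 µL of S. Typhimurium at 10² CFU/mL. Daily dosing with saline, doxycycline 64 mg/kg alone, or doxycycline 64 mg/kg plus 0.5 mg/kg compound. Mice weighed daily; sacrificed at day 1 (n=3), 3 (n=3) or 7 (n=6).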
# [19] = tested on: Klebsiella aerogenes; experiment: Induction of outer cell membrane permeabilization in Enterobacter aerogenes Ea289 assessed as induction of nitrocefin hydrolysis at 100 uM incubated for 15 mins; assay type: organism-based; how it was run: as §3
# [20] = tested on: Klebsiella aerogenes; experiment: Induction of cell transmembrane potential disruption in Enterobacter aerogenes Ea289 assessed as membrane potential by measuring fluorescence level at 100 uM by [DiSC3(5)] based assay (reference value: 0.2%)
# [21] = Toxicity in BALB/cByJ mouse assessed as effect on mouse survival at 50 uM, ip measured after 48 hrs; assay type: organism-based; conditions: in vivo
# [22] = Toxicity in BALB/cByJ mouse assessed as induction of toxic signs at 50 uM, ip measured after 48 hrs; assay type: organism-based; conditions: in vivo
# [23] = tested on: Klebsiella aerogenes; experiment: Induction of outer cell membrane permeabilization in Enterobacter aerogenes Ea289 assessed as induction of H33342 dye penetration at 100 uM; assay type: organism-based
SMILES,MIC [1] [µM],Ratio [2],Ratio [3],selectivity ratio [4],Ratio [5],Ratio [6],MIC [7] [µM],Ratio [8],IC50 at 24 h [9] [µM],Activity_index [10],Ratio [11],Ratio [12],MIC [13] [µM],Ratio [14],further results
CC(C)=CCCC(C)=CCNCCNCCNCCNCCNCCN,> 500,4,2,0.06,8,4,> 500,16,> 150,0,1,8,–,–,–
CC(C)=CCC/C(C)=C\CCC(C)=CCNCCCCCCCCCCCCN,–,8,2,–,4,1,–,8,25.3,–,1,2,7.8,2,MIC [15]: 3.9 µM
CC(C)=CCCC(C)=CCNCCNCCNCCN,> 500,–,–,0.06,4,2,> 500,16,> 150,0,–,8,–,–,–
CC(C)=CCCC(C)=CCNCCCN(CCCN)CCCN,–,16,32,16.2,16,8,–,128,127,3.65,16,8,–,4,Activity [16]: inactive; Activity [17]: 68%; Survival [18]: 43%; Activity [19]: Active; Activity [20]: 1%; Activity [21]: Non-Toxic; Activity [22]: Non-Toxic; Activity [23]: Active
CC(C)=CCC/C(C)=C\CCC(C)=CCNCCNCCNCCNCCNCCN,–,16,16,10.7,8,8,–,32,41.7,2.88,4,4,7.8,2,–
